AHR activator: human AHR activation; 2.5% of 320,000 active; activation, % at 5 µM; AHR-responsive luciferase reporter cells, luminescence; P35869; in the data active = activation above about 47%
Target sequence (P35869 whole entry, looked up): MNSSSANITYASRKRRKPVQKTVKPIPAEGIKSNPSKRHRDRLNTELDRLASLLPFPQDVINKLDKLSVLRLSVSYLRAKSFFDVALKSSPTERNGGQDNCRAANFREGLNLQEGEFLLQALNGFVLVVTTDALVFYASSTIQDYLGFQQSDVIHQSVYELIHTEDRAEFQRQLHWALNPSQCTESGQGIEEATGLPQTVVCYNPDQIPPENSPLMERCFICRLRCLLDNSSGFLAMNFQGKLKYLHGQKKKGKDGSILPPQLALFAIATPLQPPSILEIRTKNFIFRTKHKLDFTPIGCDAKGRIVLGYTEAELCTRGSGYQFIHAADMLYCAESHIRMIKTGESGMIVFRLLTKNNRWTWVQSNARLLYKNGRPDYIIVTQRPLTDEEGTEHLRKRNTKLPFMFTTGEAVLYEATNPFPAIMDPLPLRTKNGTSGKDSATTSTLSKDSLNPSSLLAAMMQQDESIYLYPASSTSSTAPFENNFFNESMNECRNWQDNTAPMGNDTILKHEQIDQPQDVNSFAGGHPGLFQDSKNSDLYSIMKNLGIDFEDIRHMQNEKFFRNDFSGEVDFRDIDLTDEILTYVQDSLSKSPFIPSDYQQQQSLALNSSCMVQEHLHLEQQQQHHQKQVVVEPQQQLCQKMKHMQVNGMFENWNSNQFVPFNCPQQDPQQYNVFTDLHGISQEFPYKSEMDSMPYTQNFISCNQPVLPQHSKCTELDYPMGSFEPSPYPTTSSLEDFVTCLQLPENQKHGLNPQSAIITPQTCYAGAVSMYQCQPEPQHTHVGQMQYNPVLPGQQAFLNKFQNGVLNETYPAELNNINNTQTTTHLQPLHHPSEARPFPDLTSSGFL
SR-BI HDL uptake: inhibitors of mouse SR-BI mediated HDL lipid uptake | AID 488896 | inhibition, % at 12.5 µM | 0.96% of 320,000 active | ldlA[mSR-BI] CHO cells, DiI-HDL uptake fluorescence, 3 h | Q61009;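 active = mean replicate inhibition of at least 70% and a set share of replicates each scoring 70 or more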
SR-BI DiI-HDL act: enhances SR-BI lipid uptake from DiI-HDL | activation, % at 12.5 µM | CHO ldlA[mSR-BI] cells, DiI-HDL uptake fluorescence, 3 h; 100 = double the neutral-control signal | 0.096% of 320,000 active;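 active = mean replicate activation of at least 60% and every replicate at or above 60%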
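System: CHO ldlA[mSR-BI] cells / Medium: HEPES-buffered (25 mM, pH 7.4) F12 plus 0.5% BSA / Probe or stimulus: labelled HDL, 10 µg/mL / Doses: single compound concentration, delivered by pin transfer / Schedule: 3 h, 37 °C / Measured by: DiI fluorescence, bottom read / Measure: cell-associated DiI fluorescence as measure of HDL uptake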
GASC-1 inh: blocks human GASC-1 demethylase activity. AID 2099. 0.069% of 330,000 active. inhibition, % at 2.35 µM. GST-JMJD2C(1-420) H3K9me3 demethylation, DELFIA europium. Q9H3R0;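 active = more than half of a compound's replicate wells show inhibition beyond 50%, single wells judged on their own value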;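 note: signal counts dimethyl H3K9 product captured on neutravidin plate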
FXN GAA850 act: activators of GAA850 frataxin (FXN) promoter; HEK293 lucGAA850 FXN promoter luciferase reporter, 24 h; percent of 10 µM SAHA response; activation, % at 6 µM; 0.56% of 360,000 active;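 active = activation above the average of all compounds screened plus 3 SD, cutoff fixed separately per campaign, cut at about 7.5% in these data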
Large screens that a line does not name were inactive. A selection: hits, their analogues and other compounds. The true share with any hit is near 3.7%.

Nc1c(-c2ccc(Cl)cc2)cnn1-c1cc(C(F)(F)F)cc(C(F)(F)F)c1	SR-BI HDL uptake inconclusive
CC(=O)c1c2c3c(cccc3n(C)c1=O)C(=O)c1ccccc1-2	none (no result: SR-BI HDL uptake, SR-BI DiI-HDL act, FXN GAA850 act)
COc1ccc(Nc2nccc3c2nnn3C)cc1	AHR activator 62
O=C1c2ccccc2C(=O)N1CCC#Cc1ccc2cc(CCCO)oc(=O)c2c1	none (no result: GASC-1 inh)
O=C(CN1C(=O)COc2ccc(S(=O)(=O)N3CCOCC3)cc21)NCc1ccccn1	none (no result: SR-BI HDL uptake, SR-BI DiI-HDL act)
O=C(CSCCO)Nc1cccc2ccccc12	none
COc1cc(C(=O)Oc2cc(C)cc(C)c2)cc(OC)c1OC	SR-BI HDL uptake 77.5
COc1ccc(-n2ncc(C(=O)NC3CC3)c2C2CCN(C(=O)OC(C)(C)C)CC2)cc1	none
O=C(Nc1ccc(N2CCOCC2)c(S(=O)(=O)Nc2ccccc2Cl)c1)c1ccc(F)cc1	none (no result: GASC-1 inh)
O=C(Nc1ccc(NC(=O)c2ccco2)c(Cl)c1)c1ccccc1	AHR activator 59
Clc1cccc(C2Nc3cccc4cccc(c34)N2)c1Cl	AHR activator 58.9
S=c1[nH]ccn1Cc1ccccc1	none
Cc1ccccc1C(=O)Nc1ccc(C(=O)N/N=C/c2ccc(F)cc2)cc1	SR-BI HDL uptake 84
O=C(c1cccnc1)N1CCC(Oc2ccc(C(=O)N3CCCCO3)cc2)CC1	none
O=C(Nc1ccc(F)cc1)Nc1ccc(N2CCCC2)c(S(=O)(=O)Nc2ccccc2Cl)c1	SR-BI HDL uptake 87
CC(=O)Nc1ccc(NC(=O)C2CC(=O)N(C(C)C)C2)cc1 (configuration not stated)	none
CCCn1cc(SCC(=O)Nc2ccc3c(c2)OCO3)c2ccccc21	AHR activator 73
NC(=O)c1c(NC(=O)c2ccccc2C(=O)O)sc2c1CCCC2	none
CN(CC(=O)Nc1ccc(Cl)cc1)CC(=O)Nc1ccc(F)c(F)c1F	none
CCN(c1ccc(Cl)cc1)S(=O)(=O)c1nnc(NC(=O)C(C)C)s1	none (no result: AHR activator)
Cc1nc(-c2ccc(C(=O)NCCO)cc2)cs1	none
O=C(NCc1ccccn1)c1cn(Cc2ccccc2)nn1	GASC-1 inh 64
CC(C)(C)c1ccc(S(=O)(=O)/N=C2\C=C(NS(=O)(=O)c3ccccc3)C(=O)c3ccccc32)cc1	AHR activator 54
CC(=O)Nc1ccc(NC(=O)c2cc([N+](=O)[O-])cc([N+](=O)[O-])c2)cc1	none
Cc1cc(C)nc(NC2=NCC(=O)N2c2cc(Cl)cc(Cl)c2)n1	none
COc1ccccc1NC(=O)Cc1nn(C)c(=O)c2ccccc12	AHR activator 64.2
COc1cc(C(=O)Nc2ccc(Oc3ncnc4sc(-c5ccccc5)cc34)cc2)cc(OC)c1OC	none
COc1ccc(Cl)cc1C(=O)Nc1cccc2ncccc12	AHR activator 66.3
O=C(NCc1cccnc1)c1cnc2n(c1=O)CCS2	none
CC(=O)Nc1ccc(S(=O)(=O)N(C)CC(=O)OCC(=O)N(C)c2ccccc2)cc1	none
CCC(=O)N1CCc2cc(S(=O)(=O)NC(Cc3ccccc3)C(=O)O)ccc21 (configuration not stated)	none
Cc1cc(/C=N/n2c(COc3ccccc3)nc3ccccc3c2=O)c(O)c([N+](=O)[O-])c1	SR-BI HDL uptake 129.8
Clc1ccc(C2=NN(c3ccccc3)C(c3ccco3)C2)cc1 (configuration not stated)	none
Cc1ccc(CNC(=O)c2cc3c(-c4ccc(Cl)cc4)nn(C)c3s2)o1	SR-BI HDL uptake 76
COc1cc(NC(=O)COc2cccc(C)c2C)ccc1NC(=O)c1ccco1	none (no result: SR-BI HDL uptake, SR-BI DiI-HDL act)
Oc1ccccc1N=Cc1c(O)ccc2ccccc12	SR-BI HDL uptake 80.4 (no result: AHR activator)
COc1cccc(/C=N/NC(=S)NCCc2ccccc2)c1OC	none (no result: AHR activator)
N#C/C(=C\Nc1ccccc1O)c1nc2ccccc2o1	SR-BI HDL uptake 112.9
Cc1ccc2nc(NC(=O)c3cccs3)sc2c1	AHR activator 63.8
COc1cccc2c1nc(C)c1cc(C)oc12	AHR activator 62
CC(NC(=O)c1cc(-c2ccccn2)nc2ccc(Cl)cc12)C1CCCO1 (configuration not stated)	AHR activator 51.7
CC(=O)NC(Cc1cc(C)ccc1C)C(=O)N1CCN(C(=O)c2ccc([N+](=O)[O-])cc2)CC1 (configuration not stated)	none
Cc1[nH]c2ccccc2c1/C=N/NC(=O)c1ccccc1	AHR activator 68
N#C/C(=C\c1ccccc1[N+](=O)[O-])c1nc(C2CC2)cs1	AHR activator 105.6
Fc1ccc(C2Nc3cccc4cccc(c34)N2)cc1	AHR activator 50.8
O=[N+]([O-])c1ccccc1N/N=C/c1ccc2c(c1)OCO2	none (no result: AHR activator)
O=C(Cn1nnc2c(cnn2-c2ccc(F)cc2)c1=O)Nc1ccccc1C(F)(F)F	none
C(=C\c1ccccc1)/C=N/Nc1nc2ccccc2[nH]1	AHR activator 65
Nc1c(Cl)cc(C2=NCCn3c2c2ccc([N+](=O)[O-])cc2[n+]3[O-])cc1Cl	AHR activator 73.0
Cc1ccc(C(=O)Nc2cccc(C(=O)N/N=C/c3ccc(O)cc3)c2)cc1	AHR activator 56 (no result: SR-BI HDL uptake, SR-BI DiI-HDL act)
Nn1c(SCC(=O)NCC2CCCO2)nnc1-c1ccc(OC(F)F)cc1 (configuration not stated)	none
COc1ccc(C(=O)NNC(=O)c2ccc3ccccc3c2)cc1	none (no result: AHR activator, GASC-1 inh)
Cc1ccc(-n2ncc3c(NCCCn4ccnc4)ncnc32)c(C)c1	none
COc1cc2c(cc1NC(=O)Cc1ccc(C)cc1)oc1ccccc12	SR-BI HDL uptake 72
COCCOC1CCN(C(=O)C2CCC(=O)N(CCc3ccccc3)C2)CC1 (configuration not stated)	none
O=C(Nc1nc2ccccc2[nH]1)c1ccccc1OC(F)F	AHR activator 51
O=C(N/N=C/c1cc(Br)cc(Br)c1O)c1cccc(N2CCCC2=O)c1	SR-BI HDL uptake 131.5
COc1cc(Cl)c(C)cc1NC(=O)CSc1cc(Cl)ccc1Cl	SR-BI HDL uptake 82.4
COc1cc2c(cc1NC(=O)CSc1ccc(C)cc1)oc1ccccc12	none
CN(Cc1cn(-c2ccccc2)nc1-c1ccc2c(c1)OCO2)Cc1nccn1C	AHR activator 47.8
COCCCn1nnnc1SCC(=O)Nc1ccc2c(c1)OCCO2	none
CSc1cccc(-n2cc(-c3ccc4c(c3)OCO4)[nH]c2=O)c1	AHR activator 51
Cc1nc2ccccn2c1C(=O)N/N=C/c1ccccc1	none
CC12CC(NC(=O)N1c1cccc(C(=O)N3CCCCC3)c1)c1ccccc1O2 (configuration not stated)	none
CC(C)C(OC(=O)C1=Cc2ccccc2OC1)C(=O)NCC1CCCO1 (configuration not stated)	none (no result: AHR activator, GASC-1 inh)
CN(C)c1ccc(/C=N/NC(=O)c2ccccn2)cc1	none
CCC(C(=O)N/N=C/c1cccnc1)c1ccccc1 (configuration not stated)	none

Screening data from PubChem.
